# Measured values: ChEMBL document CHEMBL4725347, “Discovery of a Monoiodo Aza-BODIPY Near-Infrared Photosensitizer: in vitro and in vivo Evaluation for Photodynamic Therapy” (J Med Chem, 2020)
# Activity calls are given as the source filed them. No cut-off for these calls is given here.
# Tests used:
# [1] = Induction of singlet oxygen generation in PBS containing 1% Cremophor EL/1,2-propanediol (10:3, v:v) system assessed as relative rate of DPBF degradation to MB at 1 uM irradiated with 90 mW/cm2 halogen light; format: functional
# Procedure, shortened: (§1)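 Singlet oxygen generation measured with 1,3-diphenylisobenzofuran (DPBF) as scavenger. The decrease in DPBF absorbance at 411 nm was monitored over time during light irradiation, and the photodegradation rate was calculated.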
# [2] = Stability of the compound in acetonitrile assessed as compound degradation under dark condition; format: physicochemical
# [3] = Absorption property of the compound in chloroform assessed as hypsochromic shift by measuring maximum absorption wavelength by UV-visible spectrophotometric method; format: physicochemical
# Procedure, shortened: (§2)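 Electronic absorption spectra recorded by UV-visible spectrophotometry at room temperature. Solvents were chloroform, isopropanol, acetonitrile, DMF, and PBS buffer containing 1% Cremophor EL/1,2-propanediol (10:3, v:v). Chloroform data were referenced to the non-halogenated parent dye.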
# [4] = Photostability of the compound in acetonitrile assessed as compound degradation irradiated with 90 mW/cm2 light; format: physicochemical
# [5] = Stability of the compound in PBS containing 1% Cremophor EL/1,2-propanediol (10:3, v:v) system assessed as compound degradation under dark condition; format: physicochemical; details: buffer
# MCF7 = experiment: Phototoxicity against human MCF7 cells assessed as reduction in cell viability preincubated for 3 hrs followed by 54 J/cm2 light irradiation and measured after 24 hrs by MTT assay; format: functional, cell-based; details: MCF7, light or radiation study
# Procedure, shortened: (§3)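 PS formulated in PBS containing Cremophor EL/1,2-propanediol (10:3, v:v) after THF removal, filtered, with concentration confirmed by UV-Vis. Cells were grown in DMEM with 10% FBS and seeded at 3×10^3 per well overnight. They were incubated with PS for 3 h, irradiated at λ > 590 nm, kept 24 h at 37 °C, then given MTT (0.5 mg/mL, 4 h) with DMSO solubilization and A490 read-out.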
# HeLa [6] = experiment: Phototoxicity against human HeLa cells assessed as reduction in cell viability preincubated for 3 hrs followed by 54 J/cm2 light irradiation and measured after 24 hrs by MTT assay; format: functional, cell-based; details: light or radiation study; procedure, shortened: as §3
# [7] = Induction of singlet oxygen generation in N,N-dimethylformamide assessed as relative rate of DPBF degradation to MB at 1 uM irradiated with 90 mW/cm2 halogen light; format: functional; procedure, shortened: as §1
# [8] = Photostability of the compound in isopropanol assessed as compound degradation irradiated with 90 mW/cm2 light; format: physicochemical
# SW480 = experiment: Phototoxicity against human SW480 cells assessed as reduction in cell viability preincubated for 3 hrs followed by 54 J/cm2 light irradiation and measured after 24 hrs by MTT assay; format: functional, cell-based; details: SW480, light or radiation study; procedure, shortened: as §3
# [9] = Dark toxicity in human MCF7 cells assessed as reduction in cell viability after 3 hrs by MTT assay; format: cell-based
# [10] = Emission property of the compound in chloroform assessed as maximum emission wavelength by fluorescence spectrophotometric method; format: physicochemical
# Procedure, shortened: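 Fluorescence spectrum recorded in chloroform by fluorescence spectrophotometer at room temperature.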
# [11] = Induction of singlet oxygen generation in isopropanol assessed as relative rate of DPBF degradation to MB at 1 uM irradiated with 90 mW/cm2 halogen light; format: functional; procedure, shortened: as §1
# [12] = Photostability of the compound in PBS containing 1% Cremophor EL/1,2-propanediol (10:3, v:v) system assessed as compound degradation irradiated with 90 mW/cm2 light; format: physicochemical; details: buffer
# [13] = Photostability of the compound in N,N-dimethylformamide assessed as compound degradation irradiated with 90 mW/cm2 light; format: physicochemical
# [14] = Absorption property of the compound in chloroform assessed as absorption coefficient by UV-visible spectrophotometric method; format: physicochemical; procedure, shortened: as §2
# [15] = Dark toxicity in human SW480 cells assessed as reduction in cell viability after 3 hrs by MTT assay; format: cell-based
# [16] = Dark toxicity in human HeLa cells assessed as reduction in cell viability after 3 hrs by MTT assay; format: cell-based
# Procedure, shortened: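 Compound was formulated with Cremophor EL/1,2-propanediol in PBS, filtered, and its concentration confirmed by UV-Vis. HeLa cells in DMEM with 10% FBS at 37 °C, 5% CO2 were seeded at 3×10^3 cells/well and adhered overnight. Cells were exposed to graded concentrations for 3 h without light, incubated 24 h, then MTT 0.5 mg/mL for 4 h; formazan dissolved in DMSO, A490 read.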
# [17] = Absorption property of the compound in acetonitrile assessed as absorption coefficient by UV-visible spectrophotometric method; format: physicochemical; procedure, shortened: as §2
# [18] = Absorption property of the compound in PBS containing 1% Cremophor EL/1,2-propanediol (10:3, v:v) system assessed as absorption coefficient by UV-visible spectrophotometric method; format: physicochemical; details: buffer; procedure, shortened: as §2
# [19] = Absorption property of the compound in isopropanol assessed as absorption coefficient by UV-visible spectrophotometric method; format: physicochemical; procedure, shortened: as §2
# [20] = Absorption property of the compound in N,N-dimethylformamide assessed as absorption coefficient by UV-visible spectrophotometric method; format: physicochemical; procedure, shortened: as §2
# HeLa [21] = experiment: Antitumor activity against human HeLa cells xenografted in Balb/c nu/nu mouse assessed as tumor growth inhibition at 2 mg/kg, iv pretreated for 15 mins followed by 54 J/cm2 light irradiation for 10 mins and measured after 24 days; format: functional, organism-based
# Procedure, shortened: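 Female Balb/c nu/nu mice with subcutaneous HeLa tumors (5×10^6 cells) reaching 80–100 mm³ on day 7 were randomized, n = 5 per group. Mice received 2 mg/kg by tail vein, or saline for controls. After 15 min the tumor was irradiated once with 54 J/cm² (75 W halogen lamp, >590 nm filter, 90 mW/cm², 10 min), unanaesthetized. Calipers every other day; V = 0.5×L×W²; body weight tracked.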
# [22] = Toxicity in human HeLa cells xenografted Balb/c nu/nu mouse assessed as body weight loss at 2 mg/kg, iv pretreated for 15 mins followed by 54 J/cm2 light irradiation for 10 mins and measured for 24 days; format: organism-based; details: in vivo, 0.25 h
# Procedure, shortened: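 Female Balb/c nu/nu mice (18-22 g) carried subcutaneous HeLa cells (about 5×10^6, right back) and were treated on day 7 at a tumor volume of 80-100 mm³. Five mice per group received a tail-vein dose; saline controls were also irradiated. Fifteen minutes later the tumor was irradiated once with a 75 W halogen lamp (590 nm cut-on, 90 mW/cm², 10 min), without anaesthesia. Body weight was recorded every other day.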
Structure (SMILES),fold change (FC) [1],Stabilty [2],Activity [3],Stabilty [4],Stabilty [5],IC50 (MCF7),IC50 (HeLa [6]),fold change (FC) [7],Stabilty [8],IC50 (SW480),IC50 at 3 h [9],Activity [10],fold change (FC) [11],Stabilty [12],Stabilty [13],Activity [14],IC50 at 3 h [15],IC50 at 3 h [16],Activity [17],Activity [18],further results
COc1ccc(C2=[N+]3C(=Nc4c(-c5ccccc5)cc(-c5ccc(OC)cc5)n4[B-]3(F)F)C(c3ccccc3)=C2)cc1,0.3,Unstable,688 nm,Stable,Unstable,9.4 µM,11.6 µM,0.04,Stable,12.1 µM,> 50 µM,725 nm,0.28,Stable,Unstable,99000 M⁻¹ cm⁻¹,> 50 µM,> 50 µM,,,
COc1ccc(C2=[N+]3C(=Nc4c(-c5ccccc5)c(Br)c(-c5ccc(OC)cc5)n4[B-]3(F)F)C(c3ccccc3)=C2I)cc1,2.3,Unstable,679 nm,Stable,Unstable,0.42 µM,0.31 µM,0.65,Stable,0.53 µM,> 50 µM,720 nm,6.8,Stable,Unstable,76000 M⁻¹ cm⁻¹,> 50 µM,> 50 µM,59300 M⁻¹ cm⁻¹,34000 M⁻¹ cm⁻¹,Activity [19]: 59300 M⁻¹ cm⁻¹; Activity [20]: 59300 M⁻¹ cm⁻¹
COc1ccc(C2=[N+]3C(=Nc4c(-c5ccccc5)cc(-c5ccc(OC)cc5)n4[B-]3(F)F)C(c3ccccc3)=C2Br)cc1,0.83,Unstable,679 nm,Stable,Unstable,0.35 µM,0.27 µM,0.19,Stable,0.28 µM,> 50 µM,720 nm,1.1,Stable,Unstable,81000 M⁻¹ cm⁻¹,> 50 µM,> 50 µM,59300 M⁻¹ cm⁻¹,34000 M⁻¹ cm⁻¹,Activity [19]: 59300 M⁻¹ cm⁻¹; Activity [20]: 59300 M⁻¹ cm⁻¹
COc1ccc(C2=[N+]3C(=Nc4c(-c5ccccc5)c(I)c(-c5ccc(OC)cc5)n4[B-]3(F)F)C(c3ccccc3)=C2I)cc1,2.2,Unstable,679 nm,Stable,Unstable,0.66 µM,0.59 µM,0.66,Stable,1.3 µM,> 50 µM,723 nm,7,Stable,Unstable,74000 M⁻¹ cm⁻¹,> 50 µM,> 50 µM,59300 M⁻¹ cm⁻¹,34000 M⁻¹ cm⁻¹,Activity [19]: 59300 M⁻¹ cm⁻¹; Activity [20]: 59300 M⁻¹ cm⁻¹
COc1ccc(C2=[N+]3C(=Nc4c(-c5ccccc5)c(Br)c(-c5ccc(OC)cc5)n4[B-]3(F)F)C(c3ccccc3)=C2Br)cc1,1.9,Unstable,679 nm,Stable,Unstable,0.15 µM,0.13 µM,0.36,Stable,0.16 µM,> 50 µM,720 nm,4.5,Stable,Unstable,77000 M⁻¹ cm⁻¹,> 50 µM,> 50 µM,59300 M⁻¹ cm⁻¹,34000 M⁻¹ cm⁻¹,Activity [19]: 59300 M⁻¹ cm⁻¹; Activity [20]: 59300 M⁻¹ cm⁻¹; TGI (HeLa [21]): Active; Activity [22]: Non-Toxic
COc1ccc2c(c1)CCc1c(-c3ccccc3)c3n(c1-2)[B-](F)(F)[N+]1=C(c2ccc(C)s2)C(I)=C(c2ccccc2)C1=N3,,,716 nm,,,16.6 µM,12.3 µM,0.42,,21.4 µM,> 50 µM,756 nm,,,,76900 M⁻¹ cm⁻¹,> 50 µM,> 50 µM,,,
Cc1ccc(C2=[N+]3C(=Nc4c(-c5ccccc5)cc(-c5ccc(C)cc5)n4[B-]3(F)F)C(c3ccccc3)=C2I)cc1,,,659 nm,,,1.2 µM,2.6 µM,0.26,,12.4 µM,> 50 µM,690 nm,,,,89600 M⁻¹ cm⁻¹,> 50 µM,> 50 µM,,,
Cc1ccc(C2=[N+]3C(=Nc4c(-c5ccccc5)cc(-c5ccc(C)s5)n4[B-]3(F)F)C(c3ccccc3)=C2I)s1,,,732 nm,,,7.7 µM,15.6 µM,0.32,,20.6 µM,> 50 µM,766 nm,,,,71700 M⁻¹ cm⁻¹,> 50 µM,> 50 µM,,,
C=Cc1c(C)c2cc3nc(c(CC(=O)O)c4[nH]c(cc5nc(cc1[nH]2)C(C)=C5CC)c(C)c4C(=O)O)[C@@H](CCC(=O)O)[C@@H]3C [CHLORIN E6],,,,,,3.4 µM,1.92 µM,,,3.1 µM,> 50 µM,,,,,,> 50 µM,> 50 µM,,,TGI (HeLa [21]): Active; Activity [22]: Toxic
Cc1ccc(C2=[N+]3C(=Nc4c(-c5ccccc5)c(I)c(-c5ccc(C)s5)n4[B-]3(F)F)C(c3ccccc3)=C2I)s1,,,732 nm,,,16.4 µM,> 25 µM,0.36,,> 25 µM,> 50 µM,768 nm,,,,91300 M⁻¹ cm⁻¹,> 50 µM,> 50 µM,,,
